PubChem BioAssay AID623990 (Broad Institute, 2012)
Activity calls are given as the source filed them.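 How the source made its calls: active means falling cell signal with fitted IC50 no higher than a set limit, twice the top tested dose; inconclusive means flat fit with toxicity between 30 and 70%, or poor fit; inactive means the rest.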

Test system: HeLa viability, CellTiter-Glo ATP luminescence
Test: HeLa cell cytotoxicity, dose response, cytotoxicity control for pyoverdine/PvdQ inhibitor project, CellTiter-Glo luminescence, dry powder, set 2 (AID 623990)
Settings: not given
Procedure, shortened: (§1)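 Assay system: HeLa cells. Amount: 2,500 HeLa cells per well. Technique: CellTiter-Glo ATP luminescence. Timing: cells settled 24 h at 37 °C, then compound exposure 48 h. Medium: phenol red-free DMEM, 10% FBS. Read-out basis: viability, lower luminescence meaning toxicity. Compound dosing: 3-fold dose series.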
For `CCCCC(c1ccc(Cl)cc1)c1nn[nH]n1` (stereo unspecified), the IC50 was > 240 µM (inactive). For `CN(C)CCCC(C#N)c1ccc(F)cc1` (stereo unspecified), the IC50 was > 240 µM (inactive). Molecule `N#CC(c1cccc(Cl)n1)c1ccc(Cl)cc1F` (stereo unspecified) has an IC50 of 111 µM. In the case of `COCCC(C#N)c1ccc(Cl)cc1` (stereo unspecified), the IC50 is reported as 62.2 µM. With `N#CC(c1ccc(Cl)cc1)c1ncccc1Cl` (stereo unspecified) the IC50 was > 240 µM (inactive). For `N#CC(c1cccc(C(F)(F)F)n1)c1ccc(Cl)cc1F` (stereo unspecified), the IC50 was > 240 µM (inactive).

Test system: not listed separately
Test: as above
Settings: HeLa viability, CellTiter-Glo ATP luminescence; at 120 µM (top of the series)
Procedure, shortened: as §1
For `N#CC1c2ccc(Cl)cc2CCc2cccnc21` (stereo unspecified), the activity change, negative = toxicity was 2.14% (inactive). For `CCCCC(C#N)c1ccc(Cl)cn1` (stereo unspecified), the activity change, negative = toxicity was 27.3% (inactive). With `COCCOCCC(C#N)c1ccc(Cl)cc1` (stereo unspecified) the activity change, negative = toxicity was -0.038% (inactive). In the case of `N#Cc1cccc(C(C#N)c2ccc(F)cc2)n1` (stereo unspecified), the activity change, negative = toxicity is reported as 4.63% (inactive). For `CCCCC(C#N)c1ccc(Cl)cc1` (stereo unspecified), the activity change, negative = toxicity was 13.5% (inactive). In the case of `N#CC(c1ccc(F)cc1)c1cccc(Cl)n1` (stereo unspecified), the activity change, negative = toxicity is reported as -3.39% (inactive). In the case of `N#CC(c1ccc(C(F)(F)F)c(Cl)n1)c1ccccc1OC(F)(F)F` (stereo unspecified), the activity change, negative = toxicity is reported as 5.17% (inactive). For `N#CC(c1ccc(Cl)cc1)N1CCCC1` (stereo unspecified), the activity change, negative = toxicity was 30.4% (inactive). For `COCCC(C#N)c1ccc(F)cc1` (stereo unspecified), the activity change, negative = toxicity was 6.44% (inactive). For `N#CC(c1ccc(Cl)cc1)c1ccccn1` (stereo unspecified), the activity change, negative = toxicity was 5.57% (inactive). For `N#CC(c1ccc(Cl)cc1)c1cccc(C(F)(F)F)n1` (stereo unspecified), the activity change, negative = toxicity was 10.3% (inactive). In the case of `CCCCC(C#N)c1ccc(F)cc1` (stereo unspecified), the activity change, negative = toxicity is reported as 5.81% (inactive). With `CN(C)CCCC(C#N)c1ccc(Cl)cc1` (stereo unspecified) the activity change, negative = toxicity was 23.3% (inactive). For `CCCCC(C#N)c1ccccn1` (stereo unspecified), the activity change, negative = toxicity was 2.12% (inactive). In the case of `N#CC(c1ccc(F)cc1)c1cccc(C(F)(F)F)n1` (stereo unspecified), the activity change, negative = toxicity is reported as 13.5% (inactive). In the case of `COCCOCCC(C#N)c1ccc(F)cc1` (stereo unspecified), the activity change, negative = toxicity is reported as 3.67% (inactive). With `COCCNC(C#N)c1ccc(Cl)cc1` (stereo unspecified) the activity change, negative = toxicity was 4.87% (inactive). For `N#CC(c1ccc(Cl)cc1)c1cccc(Cl)n1` (stereo unspecified), the activity change, negative = toxicity was 12.2% (inactive). With `Clc1ccc(C(c2cccc(Cl)n2)c2nn[nH]n2)cc1` (stereo unspecified) the activity change, negative = toxicity was 8.71% (inactive). With `CCCCC(C#N)c1ccc(F)cn1` (stereo unspecified) the activity change, negative = toxicity was 7.3% (inactive).
